Results of several laboratories.
Target: Casein kinase I isoform alpha (CSNK1A1, Homo sapiens, UniProt P48729)

Structure (SMILES)	assay	conditions	remaining binding [%]
O=C(c1ccc(Nc2ncc(Cl)c(-c3ccc(Cl)s3)n2)cc1)N1CCC(N2CCCC2)CC1	binding, competition with immobilised ligand	1 µM	97
COc1ncc2cc3ccccc3nc2c1C#N	cell-free assay, competition with immobilised ligand	5 µM	97
CC1CCCN1c1nccc(-c2cnn3ncccc23)n1 (stereo not shown)	binding	1 µM	100
c1cncc(-c2cccc(Nc3nccc(NC4CCCCC4)n3)c2)c1	binding, competition with immobilised ligand	10 µM	71
CNC(=O)[C@@H]1CC[C@@H](n2c(-c3ccc4cnccc4c3)nc3ccc(C(=O)NCc4cccc(C(N)=O)c4)cc32)C1	binding, competition with immobilised ligand	1 µM	99
CC1=C(C#N)C(c2ccc3c(c2)c(NC(=O)c2ccccc2C)nn3C)C(C#N)=C(C)N1	cell-free assay, competition with immobilised ligand	1 µM	70
O=C(c1ccc(Nc2nccc(-c3cc4ccccc4s3)n2)cc1)N1CCC(N2CCCC2)CC1	binding, competition with immobilised ligand	1 µM	78
COc1cnc(Nc2cccc(S(N)(=O)=O)c2)nc1N1CCN(c2ccccc2)CC1	binding, competition with immobilised ligand	1 µM	93
FC(F)(F)Oc1cccc(-c2cnc3ccc(-c4ccncc4)nn23)c1	cell-free assay, competition with immobilised ligand	5 µM	52
C[C@@H]1CCN(c2nccc(-c3cnn4ncccc34)n2)C1	binding	1 µM	61
C[C@@H](c1ccc(-n2cnc3c(N)ncnc32)cc1)N1CCc2nn(C)c(Cc3ccccc3)c2C1=O	binding, competition with immobilised ligand	0.1 µM	87
O=C(N1CCS(=O)(=O)CC1)N1C[C@H](c2ccc(OC(F)(F)F)cc2)C[C@H](c2nc(C3CC3)no2)C1	cell-free assay, competition with immobilised ligand	1 µM	100
CN(c1nccc(-c2cnn3ncccc23)n1)C1CC1	binding	1 µM	88
CS(=O)(=O)c1cc(C2(NC(=O)c3cncc4c3cnn4-c3ccc(F)cc3)CC2)ccn1	cell-free assay, competition with immobilised ligand	1 µM	96
O=C(Nc1c[nH]nc1C(=O)NC1CCNCC1)c1cc(F)cc(F)c1	binding, competition with immobilised ligand	1 µM	75
N[C@H]1CCN(c2nccc(-c3cnn4ncccc34)n2)C1	binding	1 µM	41
Cn1nc(C(F)(F)F)cc1-c1cnc(N2CCc3cc(S(=O)(=O)Nc4c(F)cc(Cl)cc4F)cc(N4CCCC4=O)c32)nc1	cell-free assay, competition with immobilised ligand	1 µM	86
O=C(NCCCN1CCOCC1)c1ccc(Nc2ncc(Cl)c(-c3ccc(Cl)s3)n2)cc1	binding, competition with immobilised ligand	1 µM	100
Cc1cc(C)c(-n2ccn3nc(-c4cccnc4)cc23)cc1NC(=O)c1cc(C#N)cc(S(F)(F)(F)(F)F)c1	cell-free assay, competition with immobilised ligand	0.1 µM	67
c1cnn2ncc(-c3ccnc(N4CCC45COC5)n3)c2c1	binding	1 µM	14
CCCCN(CCCC)C(=O)CN1C[C@H](c2cc(OC)c3c(c2)OCO3)[C@@H](C(=O)O)[C@@H]1CC(C)(C)CCC	cell-free assay, competition with immobilised ligand	1 µM	98.1
CN(C)c1nccc(-c2cnc3ncccn23)n1	binding	1 µM	36
